The text below walks through data of the RNAGym collection of RNA variant scans (doi:10.1126/science.aae0568).

First the molecules themselves.
B1: tRNA (parent)
chain: GUUCCGUUGGCGUAAUGGUAACGCGUCUCCCUCCUAAGGAGAAGACUGCGGGUUCGAGUCCCGUACGGAACG

Fewer inactive variants are shown than the library holds. Bounds are passed on as bounds.

Variants of B1 are the subject of the data set. As to the kind of experiment: yeast fitness relative to wild type (ratio to wild type); higher = fitter; tRNA-Arg(CCU), competitive growth, 37 C, YPD. The method in brief:
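Changes in genotype frequencies gave Darwinian fitness relative to wild type. Frequencies were read by 100-nucleotide paired-end sequencing of gene amplicons before and after pooled Saccharomyces cerevisiae strains, carrying tRNA-Arg(CCU) gene variants at the native locus, were competed in YPD at 37°C for 24 hours in six replicates. A genotype was kept only with ≥ 100 starting reads, and estimates < 0.5 were set to 0.5.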
With C4A C5A U35C G44A G48C C55G A69U, the yeast fitness was not above 0.5. On to C4A C46A, for which the yeast fitness was determined as 0.997. Take C4A C46U: the yeast fitness came out at 0.903. C4A C22G C29U G68C: the yeast fitness was not above 0.5.

With C4A A37G A45C C66G, the yeast fitness was not above 0.5. As for C4A A15G G17A C61G, the yeast fitness was not above 0.5.

On to C4A A15C A69C, for which the yeast fitness was not above 0.5. Turning to C4A C5U A20G U28A A37U C61U A69U, the yeast fitness is not above 0.5. The figure for C4A C11U G39C A45C is not above 0.5; for C4A A40U A43G A65U it is not above 0.5.

In the case of C4A A21U U47G, the yeast fitness came to 0.535.

With C4A C24G C62U A69C, the yeast fitness was 0.567.

In the case of C4A C33A C34U G39C U54A, the yeast fitness was not above 0.5. In the case of C4A C11G C31U G38C, the yeast fitness worked out at 0.552. For the variant C4A A15C U35G, the yeast fitness was not above 0.5. Consider C4A C29G U47G U59G, for which the yeast fitness was not above 0.5. For C4A A14G C30G A45G G52A, the yeast fitness was determined as 0.609.

Regarding C4A C5G A15G G23C C30U, the yeast fitness is not above 0.5.

For C4A C30G A40U C60G G63C, the yeast fitness was not above 0.5.

C4A A15G C33U: the yeast fitness was determined as 0.753. With C4A A57C, the yeast fitness came out at 0.57. For C4A A57G, the yeast fitness was 0.841.

As for C4A C33A C60A G63A U64C, the yeast fitness was not above 0.5. Turning to C4A C27A, the yeast fitness turned out to be 0.798. For C4A C27U, the yeast fitness worked out at 0.901.

For C4A C27G, the yeast fitness amounted to 0.674. The figure for C4A C11A is 0.6; for C4A C5U G52C C61G it is not above 0.5; for C4A C11G A40U A45U it is not above 0.5. Regarding C4A C5U C22U C31A C34A, the yeast fitness is not above 0.5. Consider C4A C5G C66G, for which the yeast fitness amounted to 0.597. For the variant C4A C5G C66U, the yeast fitness stood at 0.538. Then C4A C30A A37C G58A A70U, with not above 0.5; and C4A C34U G51C A57C, with not above 0.5.

For the variant C4A C29U C31U U54G A65U G67A, the yeast fitness is not above 0.5. C4A C5A C34A A43G: the yeast fitness was not above 0.5. With C4A C11U C27G C33A A43C C46A, the yeast fitness is not above 0.5.

With C4A C11G U19G U53C A65C, the yeast fitness came out at 0.528.

With C4A C31U A42U, the yeast fitness came to 0.618.

For the variant C4A C31U A42C, the yeast fitness was determined as 0.572.

For C4A C11G U19G G56C, the yeast fitness worked out at 0.528.

Turning to C4A A20C C27U C49G, the yeast fitness was not above 0.5.

Consider C4A A15G G56C C60A, for which the yeast fitness is not above 0.5. On to U3G U64G, for which the yeast fitness was 0.716. The figure for C4A C11G U13G G25A is not above 0.5. Take C4A A15C C55U G63C: the yeast fitness was not above 0.5.

For the variant C4A C33A G39C C49U U54A A70U, the yeast fitness is not above 0.5. C4A C11U A21U G23A U64C G67A: the yeast fitness came to 0.581. The figure for C4A A45U U47A is not above 0.5; for C4A C30U U54A it is not above 0.5; for C4A C29G C31A G67A it is not above 0.5. Then C4A C29U, with 0.763; and C4A C29G, with 0.618. C4A C33A G39C G51C C62U A69C: the yeast fitness was not above 0.5. Turning to C4A C34G A40U U47A G67C, the yeast fitness came out at 0.55. Turning to C4A A40U A42G C55G, the yeast fitness was not above 0.5. The figure for C4A C5A C30A C31U C33A A40U C60G is not above 0.5; for C4A A21U C27A G41C it is not above 0.5. Then C4A C5A C60A, with 0.671; and C4A C29A C34A C62U, with not above 0.5. On to C4A C27G A37C A45U U47C, for which the yeast fitness was not above 0.5.

In the case of C4A C31G A45G G50C G63A, the yeast fitness is not above 0.5.

C4A A15G C33U C62U: the yeast fitness was not above 0.5.

Turning to C4A A57C C66U, the yeast fitness was not above 0.5. The figure for C4A C49G is 0.704; for C4A C49U it is 0.877. On to C4A C11A U13C U28G A43G, for which the yeast fitness is not above 0.5. Then C4A C11U A14G A40G G50C, with not above 0.5; and C4A C27G U32C A36G A57G G58A C62U A70U, with not above 0.5. Consider C4A C30G A40U C49U, for which the yeast fitness was not above 0.5. On to C4A A15C U35A C49A, for which the yeast fitness turned out to be 0.545. Consider C4A C34U G38C C49G, for which the yeast fitness was not above 0.5. As to C4A C31A U32A, the yeast fitness is not above 0.5. For C4A A20U A43U U53C U59A C66U, the yeast fitness was not above 0.5. For C4A C5G G39C, the yeast fitness was not above 0.5. As for C4A C31G G51C C66A, the yeast fitness is not above 0.5.

On to C4A C5G A20C A40U, for which the yeast fitness was determined as 0.5. As to C4A A14C U19A A69C, the yeast fitness worked out at 0.53. C4A A37C A70U: the yeast fitness was not above 0.5. Consider C4A C11A G39A G41C C46A G68A, for which the yeast fitness was not above 0.5. Turning to C4A C5G A42G, the yeast fitness was not above 0.5. With U3G U47C, the yeast fitness came to 0.901.

C4A C11G U13A A20C C22U A36C: the yeast fitness came to 0.705. The figure for C4A C5G is 0.571; for C4A A14U A20C U28G C61U C62A it is not above 0.5. Regarding C4A C31G G51C, the yeast fitness was determined as 0.524.

For C4A C24A, the yeast fitness was determined as 0.595. C4A C29U C31G C33A: the yeast fitness is not above 0.5. For the variant C4A C29G G38C, the yeast fitness is not above 0.5. As to C4A C29U A65G, the yeast fitness is not above 0.5. Regarding C4A A37U G51A, the yeast fitness was not above 0.5. Then C4A A14U A43C A65U, with not above 0.5; and C4A C24A U26C C29A A36U C60U, with not above 0.5. With C4A A14G G52C C66U, the yeast fitness is not above 0.5.

Regarding C4A C31U G51A A70G, the yeast fitness was not above 0.5. On to C4A A42G U64A, for which the yeast fitness was not above 0.5. On to C4A C24U C29U U32C U54C, for which the yeast fitness was not above 0.5.

For C4A C33A A65G, the yeast fitness was not above 0.5. In the case of C4A C5G U54A C62U, the yeast fitness worked out at 0.536. C4A A20C G68A: the yeast fitness is not above 0.5. On to C4A A40U G52C C60G, for which the yeast fitness was found to be 0.552. For the variant C4A C11G C31A A42G, the yeast fitness is not above 0.5.

Regarding C4A C5U A36G A42C, the yeast fitness was not above 0.5. Turning to C4A C22G C49A C55U C66A A69C, the yeast fitness was not above 0.5.

C4A C31A U35C A45U A69U: the yeast fitness is not above 0.5.

For C4A C22G A69C, the yeast fitness was 0.538. As for C4A A36G G51C A65U, the yeast fitness is not above 0.5. In the case of C4A C11G G18C C27G, the yeast fitness is not above 0.5. The figure for U3G U53A is 0.662; for C4A A37C G56A G68U it is 0.699. The figure for C4A A14U A20C U28G is 0.588; for C4A A21U A43G C62A it is not above 0.5. Then C4A C5G G51A C60U G67A, with not above 0.5; and C4A A36U G50A C61U, with not above 0.5. Take C4A C24U C55A A65C: the yeast fitness was not above 0.5. In the case of C4A C55A, the yeast fitness came to 0.587. On to C4A C31G A40U U64A, for which the yeast fitness was not above 0.5.

Turning to C4A C5G C60U C62U, the yeast fitness is not above 0.5. In the case of C4A C22U G68A, the yeast fitness is not above 0.5.

C4A C31U U35C: the yeast fitness is not above 0.5. Then C4A C29U A37G G39C C49U G67A, with not above 0.5; and C4A C5A A20U C46U G48A, with not above 0.5; and C4A A14U A20C U28G A70C, with not above 0.5. On to C4A A21G A65U, for which the yeast fitness stood at 0.668. Take C4A C33U C60G: the yeast fitness turned out to be 0.601.

Regarding C4A A69C, the yeast fitness came out at 0.863. Regarding C4A A69G, the yeast fitness turned out to be 0.904. In the case of C4A A69U, the yeast fitness worked out at 0.952. In the case of C4A A14U C34U, the yeast fitness came out at 0.763. With C4A C11A C29G A40G C62G, the yeast fitness was not above 0.5. C4A C5U G17A G52C: the yeast fitness came out at 0.581. As to C4A C11U G41A C60G A65G, the yeast fitness was not above 0.5. Regarding U3G U53C C66U A69U, the yeast fitness turned out to be 0.548.

Consider C4A C49A G58A, for which the yeast fitness was not above 0.5.

Take C4A C27U U28G C33G A36G C66U: the yeast fitness turned out to be 0.542. Regarding C4A A21C C22U U35C G50C A70U, the yeast fitness is 0.563. C4A C34U A57U: the yeast fitness was not above 0.5. On to C4A C61G G63A, for which the yeast fitness is not above 0.5. Consider C4A C29G A36U A65G C66U, for which the yeast fitness is not above 0.5. As to C4A A14U C29U, the yeast fitness worked out at 0.657. As to C4A C34G G68A, the yeast fitness is not above 0.5. With C4A C30G U47C C49G, the yeast fitness is not above 0.5.

For the variant C4A A14G A15G G56C, the yeast fitness was not above 0.5. As for C4A C31G C62U, the yeast fitness stood at 0.71. Take C4A C31U C61U: the yeast fitness was not above 0.5. As to U3G U26A A65G, the yeast fitness was not above 0.5. Then C4A C24A G52C A57C U59A G63A, with not above 0.5; and C4A C29U A36G G52C, with not above 0.5. On to C4A C30G A40C C55A G58C A65U A70U, for which the yeast fitness was not above 0.5. Turning to C4A A15G C31U C33U, the yeast fitness was not above 0.5. Consider U3G U53C A57G C66U A69U, for which the yeast fitness was not above 0.5.

On to C4A A20U C34A G63C G67C A69U, for which the yeast fitness was not above 0.5. With C4A A15G G17A A21C U28A A40U, the yeast fitness was not above 0.5. Then C4A A14U A20C U28G G63U A69C, with not above 0.5. On to C4A C29G A40U C55A G67C, for which the yeast fitness was not above 0.5. In the case of C4A A14G C24U U32G A43G, the yeast fitness was not above 0.5.

In the case of C4A A36C A42G, the yeast fitness is not above 0.5.

In the case of C4A C11U U32A G38C U47A, the yeast fitness is not above 0.5.

C4A C22U C24A C29A A36C G52A U53A: the yeast fitness was not above 0.5.

Take C4A C29G A36U U53C: the yeast fitness is not above 0.5.

Regarding C4A A14U A20C U28G C62A, the yeast fitness is not above 0.5. As for C4A A21U C27A G41C A70G, the yeast fitness was not above 0.5. With C4A C5U U8C U47C U64A, the yeast fitness was not above 0.5. The figure for C4A C5U U19A is 0.532; for C4A C30A G48C it is not above 0.5; for C4A C5U G39C A42C G52C C62U it is not above 0.5. Then C4A A36U A37C U47C A70U, with 0.55.
